Screening results: PubChem, several laboratories
PAFAH1B3 inh: PAFAH1B3 (human) inhibition; Q15102; recombinant PAFAH1B3, FP-rhodamine probe, fluorescence polarization; inhibition, % at 3.39 µM; hit rate 0.28% among 340,000;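 active = inhibition above the screen-wide average of all tested compounds plus 3 SD, cut at about 25% in these data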;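 note: 0% = enzyme with DMSO only and 100% = wells lacking PAFAH1B3 protein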
PAFAH1B2 inh: PAFAH1B2 (human) inhibition; inhibition, % at 3.39 µM; hit rate 1.2% among 340,000; P68402; recombinant PAFAH1B2, FP-rhodamine activity probe, fluorescence polarization;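 active = inhibition above the mean of all tested compounds plus 3 SD, cut at about 24% in these data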;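 note: 0% = enzyme with DMSO and 100% = wells lacking PAFAH1B2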
Apaf-1 inh: blocks human Apaf-1 apoptosome activity; hit rate 0.71% among 330,000; AID 489030; inhibition, % at 20 µM; reconstituted apoptosome caspase-3 activity, DEVD-Rh110 fluorescence; active = inhibition of at least 40% at 20 µM;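 note: plate controls were DMSO wells for no effect and DEVD-CHO caspase inhibitor wells for full effect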
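Material: biochemical Apaf-1 apoptosome reconstitution. Medium: Hepes buffer, pH 7.5. Also added: cytochrome c activation, bis-DEVD rhodamine 110 substrate. Timing: 30 min compound preincubation, 50 min activation, room temperature. Measured by: rhodamine 110 fluorescence at Ex 480/Em 540 nm.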
PAFAH2 inh: inhibitors of human PAFAH2; recombinant PAFAH2, FP-rhodamine activity probe, fluorescence polarization; hit rate 0.99% among 340,000; inhibition, % at 3.39 µM; Q99487;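 active = inhibition above the mean over all tested compounds plus 3 SD, cut at about 30% in these data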;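 note: inhibitors block probe labeling of enzyme so polarization drops; 0% = enzyme with DMSO and 100% = wells lacking PAFAH2 protein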
pPAFAH inh: inhibitors of human plasma PAF acetylhydrolase (pPAFAH); inhibition, % at 3.39 µM; hit rate 1.5% among 330,000; AID 463082; recombinant pPAFAH, FP-rhodamine probe fluorescence polarization;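 active = inhibition above the mean inhibition across the screen plus 3 SD, cut at about 25% in these data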;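 note: inhibitors block binding of the rhodamine activity-based probe so polarization drops; 0% = enzyme with DMSO and 100% = wells lacking pPAFAH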
Target sequence (Q13093 whole entry, looked up): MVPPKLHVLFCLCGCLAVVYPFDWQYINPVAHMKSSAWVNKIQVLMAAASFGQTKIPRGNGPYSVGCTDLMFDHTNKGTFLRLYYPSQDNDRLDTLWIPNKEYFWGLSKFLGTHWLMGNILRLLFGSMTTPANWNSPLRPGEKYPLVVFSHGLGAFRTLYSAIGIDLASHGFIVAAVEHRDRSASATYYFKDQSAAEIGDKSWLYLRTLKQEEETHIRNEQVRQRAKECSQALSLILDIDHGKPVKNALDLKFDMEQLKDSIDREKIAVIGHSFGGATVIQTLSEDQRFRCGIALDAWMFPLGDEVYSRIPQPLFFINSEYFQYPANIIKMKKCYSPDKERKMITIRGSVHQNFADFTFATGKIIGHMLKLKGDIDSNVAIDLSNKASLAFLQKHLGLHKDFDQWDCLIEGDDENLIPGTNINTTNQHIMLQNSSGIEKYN
PREPL inhibitor: human PREPL enzyme inhibition; Q4J6C6; recombinant PREPL, fluorescence polarization activity-based probe; inhibition, % at 5.96 µM; hit rate 0.68% among 320,000; AID 2751;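 note: 0% = enzyme with DMSO and 100% = wells lacking enzyme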
PREPL inh cf: confirmation of human PREPL enzyme inhibitors; shares compounds with PREPL inhibitor; recombinant PREPL, fluorescence polarization activity probe; inhibition, % at 5.96 µM; hit rate 67% among 2,000; AID 2803;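 note: 0% = protein with DMSO and 100% = wells lacking protein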
An asterisk follows results filed as active; nt = not tested or not shown. Only some compounds are listed: those with a hit (about 3.5% of all), similar ones and a draw of the others. Cut-off read from the data, not from the text of the source, unless noted: active = inhibition above about 43%; inactive = the rest.

SMILES	PAFAH1B3 inh	PAFAH1B2 inh	Apaf-1 inh	PAFAH2 inh	pPAFAH inh	PREPL inhibitor	PREPL inh cf
Cc1ccc(C2(c3noc(CN4CCOCC4)n3)CCCC2)cc1	5	8	-4	-3	-1	-13	nt
CCC(=O)c1ccc2c(c1)N(CCCN(C)C)c1ccccc1S2	8	9	29	-5	9	64*	55*
Cc1ccc(S(=O)(=O)Oc2ccccc2/C=N/NC(=O)c2nn(C)cc2[N+](=O)[O-])cc1	5	7	4	5	7	2	nt
C=C1N(C)c2cc([N+](=O)[O-])c(N)cc2C1(C)C	11	0	14	5	6	85*	44*
Cc1ccccc1OCCC(=O)Nc1ccc(N2CCOCC2)cc1N1CCOCC1	0	5	8	-1	5	43*	43
CN(C)c1ccc(C(CN)c2c[nH]c3ccccc23)cc1 (centres undefined)	6	6	5	-2	7	61*	57*
Cc1cc(NC(=O)CSc2nnc(N)s2)c([N+](=O)[O-])cc1C	5	6	-4	0	5	4	nt
COc1ccc(-c2c(C)oc3c(CN4CCCCC4C)c(O)ccc3c2=O)cc1 (centres undefined)	5	3	2	-5	2	-5	nt
O=C(NC1CCCCC1)C(c1ccccc1)N(Cc1ccc2c(c1)OCO2)C(=O)c1cnsn1 (centres undefined)	3	8	19	2	4	46*	33
Oc1cccc(/C=N/N2CCCCC2)c1O	14	6	8	1	15	8	nt
Cc1cc(C)c2c(N)c(-c3nc4ccccc4[nH]3)sc2n1	6	5	0	1	8	78*	2
CC(C)(C)c1ccc(C2/C(=C(\O)c3ccc4c(c3)OCCO4)C(=O)C(=O)N2CCCN2CCOCC2)cc1 (centres undefined)	-3	3	-1	11	10	9	nt
COc1ccc(CC(=O)NC2CC(C)(C)NC(C)(C)C2)cc1OC	11	0	3	-9	-3	11	nt
COc1cc(CNc2ccc(N3CCN(C(C)=O)CC3)cc2)ccc1OCc1ccc(F)cc1	9	9	nt	2	31*	45*	40
O=C(COC(=O)c1cccnc1Cl)Nc1cccc(S(=O)(=O)N2CCCCC2)c1	-4	8	20	27	1	9	nt
O=C(COC(=O)c1cccs1)Nc1nc(-c2ccccc2)cs1	3	-4	-3	9	2	-5	nt
Cc1c(CCOC(=O)c2cc([N+](=O)[O-])cc([N+](=O)[O-])c2)sc[n+]1CC(=O)c1ccccc1	6	6	2	3	7	56*	50*
Cn1c(=O)cc(Nc2ccccc2)[nH]c1=O	1	-2	3	-1	-2	8	nt
O=C(CN1CCc2cc3c(cc2C1)OCCCO3)Nc1ccc(S(=O)(=O)N2CCCC2)cc1	3	3	16	-1	6	-8	nt
Cc1ccc(S(=O)C(c2ccccc2)c2ccccc2)cc1 (centres undefined)	10	9	nt	-4	nt	nt	nt
COc1ccccc1-n1cc(C(=O)NCC(=O)N2CCN(Cc3ccccc3)CC2)c2ccccc2c1=O	4	6	-7	2	-1	-5	nt
O=C(c1ccccc1)c1ccc(OCC(=O)N2CCOCC2)cc1	4	5	3	0	3	4	nt
COc1ccc(CNC(=O)Cc2c(C(=O)O)[nH]c3ccccc23)c(OC)c1	8	9	0	-1	2	126*	3
CC/C(C)=N\Nc1nc(-c2cc3cc(OC)ccc3oc2=O)cs1	0	4	-9	8	18	15	nt
COc1cc(/C=C/C(=O)OCC(=O)N(C)Cc2ccccc2)cc(OC)c1OC	5	3	5	9	2	-2	nt
SMILES	PAFAH1B3 inh	PAFAH1B2 inh	Apaf-1 inh	PAFAH2 inh	pPAFAH inh	PREPL inhibitor	PREPL inh cf
O=c1cc(-c2ccc(O)c(O)c2)oc2cc(O[C@@H]3O[C@H](CO)[C@@H](O)[C@H](O)[C@H]3O)cc(O)c12	67*	67*	7	52*	15	73*	60*
C(=NN=C(NN=Cc1cccs1)NN=Cc1cccs1)c1cccs1	3	1	nt	-4	nt	nt	nt
CN1CCN(C(=O)C2=C[C@@H](c3ccccc3)C[C@@H](OCc3ccc(CO)cc3)O2)CC1	10	3	5	-4	-4	46*	49*
COc1cc(C#Cc2c(-c3cncn3C)n(C)c3ccc(-c4ccc(CN5CCOCC5)cc4)cc23)cc(OC)c1	13	6	35	2	19	45*	29
Cc1ccc(CS(=O)(=O)Cc2ccc(C(=O)NC3CCCCCC3)o2)cc1	1	5	6	-1	11	12	nt
CCOC(=O)C1=C(COC(=O)c2sccc2C)NC(=O)NC1C (centres undefined)	12	7	-6	0	1	-50	nt
COc1cc(/C=N\NC(=O)c2ccc(-c3ccccc3)cc2)cc(Br)c1O	9	5	20	1	20	43*	41
CC(CCc1ccccc1)NC(=O)CCCn1ncn2c(cc3occc32)c1=O (centres undefined)	2	-3	0	-4	0	-4	nt
Oc1ccc(CN2CCN(Cc3ccccc3)CC2)c2cccnc12	1	-1	8	-9	1	20	nt
CCCCC(CC)C(=O)Nc1cc(C(=O)NCCC)ccc1N1CCC2(CC1)CC(c1ccccc1)=NO2 (centres undefined)	-2	-1	22	-6	-1	50*	55*
COc1cc2c(cc1OC)CN(C(=O)c1ccc3[nH]c(C)c(C)c3c1)CC2	8	-1	7	8	10	9	nt
CC(NC(=O)CSc1n[nH]c(=O)[nH]c1=O)C1CC2CCC1C2 (centres undefined)	5	27*	-19	-3	0	-2	nt
COc1ccc(-n2c(=O)[nH]cc(C(=O)Nc3ccc4c(c3)OCO4)c2=O)cc1OC	12	1	1	0	5	4	nt
Cc1cc(C=C2C(=O)CCCC2=O)c(C)n1-c1ccccc1	18	5	11	1	13	6	nt
COc1ccc(/C=C/c2nc3ccccc3n2Cc2ccccc2OC)cc1	3	-1	-4	-4	14	49*	47*
CN(CC(=O)Nc1ccccc1Cl)C(=O)c1cccc(S(=O)(=O)N2CCN(Cc3ccccc3)CC2)c1	3	0	13	1	0	67*	70*
Cn1c(SCc2ccc(Br)cc2)nc2c(c1=O)SCC2	13	3	8	7	6	47*	42
COc1ccc(O)c(/C=N/Nc2nc(Nc3ccccc3)nc(-n3nc(C)cc3C)n2)c1	6	0	2	-2	15	44*	39
